Results from ChEMBL document CHEMBL4219224, “Structure based drug design and in vitro metabolism study: Discovery of N-(4-methylthiophenyl)-N,2-dimethyl-cyclopenta[d]pyrimidine as a potent microtubule targeting agent” (Bioorg Med Chem, 2018).

Key:
[1] = Induction of microtubule depolymerization in rat A10 cells by indirect immunofluorescence method; format: cell-based
How it was run: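 A-10 cells, which arrest in interphase, used to score loss of interphase microtubules. EC50 values calculated per an earlier method, minimum of three independent experiments.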

Bos taurus = species on record: Bos taurus; assay: Inhibition of [3H]colchicine binding to bovine brain tubulin at 5 uM measured after 10 mins by scintillation counting method relative to control
How it was run: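 Reactions of 0.1 mL held 1.0 μM bovine brain tubulin, 5.0 μM [3H]colchicine, inhibitor at 1.0 or 5.0 μM, colchicine-binding stabilizing components and 5% DMSO, assembled on ice with tubulin added last. Incubated 10 min at 37 °C, stopped with ice water, filtered through DEAE-cellulose filters. Bound radiolabel counted by scintillation.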

[2] = Resistance index, ratio of IC50 for human SKOV3-MDR1-M6/6 cells to IC50 for human SKOV3 cells; format: functional
How it was run: (§1)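 Antiproliferative IC50 by SRB assay (cellular protein) in each isogenic pair: SK-OV-3 parental versus Pgp-expressing, and parental HeLa versus wild-type βIII-tubulin-expressing HeLa. Rr is the IC50 ratio of the modified line to the parental line. At least three independent experiments, each in triplicate, mean ± SD.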

HeLa [3] = assay: Antiproliferative activity against human HeLa cells by SRB assay; format: functional, cell-based
HeLa [4] = assay: Resistance index, ratio of IC50 for human HeLa cells expressing wild type beta3 tubulin to IC50 for human HeLa cells; format: functional; how it was run: as §1
HOP-62 = assay: Growth inhibition of human HOP62 cells incubated for 48 hrs by sulforhodamine B assay; format: functional; details: HOP-62, 48 h
HOP-92 = assay: Growth inhibition of human HOP92 cells incubated for 48 hrs by sulforhodamine B assay; format: functional; details: HOP-92, 48 h
NCI-H226 = assay: Growth inhibition of human NCI-H226 cells incubated for 48 hrs by sulforhodamine B assay; format: functional; details: NCI-H226, 48 h
NCI-H23 = assay: Growth inhibition of human NCI-H23 cells incubated for 48 hrs by sulforhodamine B assay; format: functional; details: NCI-H23, 48 h
SF-268 = assay: Growth inhibition of human SF268 cells incubated for 48 hrs by sulforhodamine B assay; format: functional; details: SF-268, 48 h
SF-539 = assay: Growth inhibition of human SF539 cells incubated for 48 hrs by sulforhodamine B assay; format: functional; details: SF-539, 48 h
SNB-75 = assay: Growth inhibition of human SNB75 cells incubated for 48 hrs by sulforhodamine B assay; format: functional; details: SNB-75, 48 h
U-251 = assay: Growth inhibition of human U251 cells incubated for 48 hrs by sulforhodamine B assay; format: functional; details: U-251, 48 h
HCT-15 = assay: Growth inhibition of human HCT15 cells incubated for 48 hrs by sulforhodamine B assay; format: functional; details: HCT-15, 48 h
OVCAR-4 = assay: Growth inhibition of human OVCAR4 cells incubated for 48 hrs by sulforhodamine B assay; format: functional; details: OVCAR-4, 48 h
OVCAR-8 = assay: Growth inhibition of human OVCAR8 cells incubated for 48 hrs by sulforhodamine B assay; format: functional; details: OVCAR-8, 48 h
NCI/ADR-RES = assay: Growth inhibition of human NCI/ADR-RES cells incubated for 48 hrs by sulforhodamine B assay; format: functional
M14 = assay: Growth inhibition of human M14 cells incubated for 48 hrs by sulforhodamine B assay; format: functional; details: M14, 48 h
SK-MEL-28 = assay: Growth inhibition of human SK-MEL-28 cells incubated for 48 hrs by sulforhodamine B assay; format: functional; details: SK-MEL-28, 48 h
PC-3 = assay: Growth inhibition of human PC3 cells incubated for 48 hrs by sulforhodamine B assay; format: functional; details: PC-3, 48 h
MCF7 = assay: Growth inhibition of human MCF7 cells incubated for 48 hrs by sulforhodamine B assay; format: functional; details: MCF7, 48 h
MDA-MB-231 = assay: Growth inhibition of human MDA-MB-231 cells incubated for 48 hrs by sulforhodamine B assay; format: functional; details: MDA-MB-231, 48 h
HL-60(TB) = assay: Growth inhibition of human HL-60(TB) cells incubated for 48 hrs by sulforhodamine B assay; format: functional; details: HL-60, 48 h
RPMI-8226 = assay: Growth inhibition of human RPMI8226 cells incubated for 48 hrs by sulforhodamine B assay; format: functional; details: RPMI-8226, 48 h
MDA-MB-435 (human) = assay: Antiproliferative activity against human MDA-MB-435 cells by SRB assay

CSc1ccc(N(C)c2nc(C)nc3c2CCC3)cc1
EC50 [1]: 13 nM | inhibition (Bos taurus): 92% | Ratio IC50 [2]: 1.3 | IC50 (HeLa [3]): 7 nM | Ratio IC50 (HeLa [4]): 0.8 | GI50 (HOP-62): < 10 nM | GI50 (HOP-92): < 10 nM | GI50 (NCI-H226): < 10 nM | GI50 (NCI-H23): < 10 nM | GI50 (SF-268): < 10 nM | GI50 (SF-539): < 10 nM | GI50 (SNB-75): < 10 nM | GI50 (U-251): < 10 nM | GI50 (HCT-15): < 10 nM | GI50 (OVCAR-4): < 10 nM | GI50 (OVCAR-8): < 10 nM | GI50 (NCI/ADR-RES): < 10 nM | GI50 (M14): < 10 nM | GI50 (SK-MEL-28): > 10000 nM | GI50 (PC-3): < 10 nM | GI50 (MCF7): < 10 nM | GI50 (MDA-MB-231): < 10 nM | GI50 (HL-60(TB)): < 10 nM | GI50 (RPMI-8226): < 10 nM | IC50 (MDA-MB-435 (human)): 4.6 nM
